# Experimental data reported in ChEMBL document CHEMBL1137333, “Synthesis, radiosynthesis, and biological evaluation of carbon-11 labeled 2beta-carbomethoxy-3beta-(3'-((Z)-2-haloethenyl)phenyl)nortropanes: candidate radioligands for in vivo imaging of the serotonin transporter with positron emission tomography” (J Med Chem, 2006).
# Legend:
# Cynomolgus monkey [1] = experiment: Uptake in anesthetized cynomolgus monkey medulla after 3.5 mins; format: ADME, organism-based, Medulla of organ; settings: in vivo
# Summary of the method: (§1)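 Baseline microPET scan (P4 scanner) of anesthetized cynomolgus monkeys after injection of the carbon-11 labelled nortropane tracer. Two baseline studies were run per tracer. Radioactivity was followed over time in regional brain time-activity curves.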
# Cynomolgus monkey [2] = experiment: Uptake in anesthetized cynomolgus monkey medulla after 6.5 mins; format: ADME, organism-based, Medulla of organ; settings: in vivo; summary of the method: as §1
# Cynomolgus monkey [3] = experiment: Uptake in anesthetized cynomolgus monkey medulla after 27.5 mins; format: ADME, organism-based, Medulla of organ; settings: in vivo; summary of the method: as §1
# Cynomolgus monkey [4] = experiment: Uptake in anesthetized cynomolgus monkey medulla after 45.0 mins; format: ADME, organism-based, Medulla of organ; settings: in vivo, 0.75 h; summary of the method: as §1
# Cynomolgus monkey [5] = experiment: Uptake in anesthetized cynomolgus monkey medulla after 55.0 mins; format: ADME, organism-based, Medulla of organ; settings: in vivo; summary of the method: as §1
# Cynomolgus monkey [6] = experiment: Uptake in anesthetized cynomolgus monkey cerebellum after 3.5 mins; format: ADME, organism-based; settings: in vivo
# Summary of the method: (§2)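 Baseline microPET (Concorde P4) regional brain time-activity curves in anesthetized cynomolgus monkey following injection of the [11C]-labelled tracer, with radioactivity followed over the scan.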
# Cynomolgus monkey [7] = experiment: Uptake in anesthetized cynomolgus monkey cerebellum after 15.5 mins; format: ADME, organism-based, Macaca mulatta; settings: rhesus monkey, in vivo; summary of the method: as §2
# Cynomolgus monkey [8] = experiment: Uptake in anesthetized cynomolgus monkey cerebellum after 45.0 mins; format: ADME, organism-based; settings: in vivo, 0.75 h; summary of the method: as §2
# Cynomolgus monkey [9] = experiment: Uptake in anesthetized cynomolgus monkey frontal after 75.0 mins; format: ADME, organism-based, Frontal cortex; settings: in vivo, 1.25 h; summary of the method: as §1
# Cynomolgus monkey [10] = experiment: Uptake in anesthetized cynomolgus monkey occipital after 22.5 mins; format: ADME, organism-based, Occipital cortex; settings: in vivo, 0.375 h; summary of the method: as §1
# Cynomolgus monkey [11] = experiment: Uptake in anesthetized cynomolgus monkey occipital after 65.0 mins; format: ADME, organism-based, Macaca mulatta, Occipital cortex; settings: rhesus monkey, in vivo; summary of the method: as §1
# Cynomolgus monkey [12] = experiment: Uptake in anesthetized cynomolgus monkey frontal after 0.5 mins; format: ADME, organism-based, Frontal cortex; settings: in vivo; summary of the method: as §2
# Cynomolgus monkey [13] = experiment: Uptake in anesthetized cynomolgus monkey frontal after 9.5 mins; format: ADME, organism-based, Frontal cortex; settings: in vivo; summary of the method: as §1
# Cynomolgus monkey [14] = experiment: Uptake in anesthetized cynomolgus monkey frontal after 27.5 mins; format: ADME, organism-based, Frontal cortex; settings: in vivo; summary of the method: as §1
# Cynomolgus monkey [15] = experiment: Uptake in anesthetized cynomolgus monkey frontal after 35.0 mins; format: ADME, organism-based, Frontal cortex; settings: in vivo; summary of the method: as §1
# Cynomolgus monkey [16] = experiment: Ratio of uptake in putamen to cerebellum of anesthetized cynomolgus monkey after 65 mins; format: ADME, organism-based; settings: in vivo
# Summary of the method: (§3)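 Baseline microPET (Concorde P4) in anesthetized cynomolgus monkey after injection of the [11C]-labelled tracer. Regional time-activity curves were taken, and each region's uptake was divided by cerebellum uptake (low-SERT reference) at 65, 85 and 105 min postinjection.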
# Cynomolgus monkey [17] = experiment: Ratio of uptake in thalamus to cerebellum of anesthetized cynomolgus monkey after 65 mins; format: ADME, organism-based; settings: in vivo; summary of the method: as §3
# Cynomolgus monkey [18] = experiment: Ratio of uptake in midbrain to cerebellum of anesthetized cynomolgus monkey after 65 mins; format: ADME, organism-based; settings: in vivo; summary of the method: as §3
# Cynomolgus monkey [19] = experiment: Ratio of uptake in medulla to cerebellum of anesthetized cynomolgus monkey after 105 mins; format: ADME, organism-based; settings: in vivo, 1.75 h; summary of the method: as §3
# Cynomolgus monkey [20] = experiment: Ratio of uptake in frontal to cerebellum of anesthetized cynomolgus monkey after 105 mins; format: ADME, organism-based; settings: in vivo, 1.75 h; summary of the method: as §3
# Cynomolgus monkey [21] = experiment: Ratio of uptake in occipital to cerebellum of anesthetized cynomolgus monkey after 105 mins; format: ADME, organism-based; settings: in vivo, 1.75 h; summary of the method: as §3
# Cynomolgus monkey [22] = experiment: Uptake in anesthetized cynomolgus monkey caudate after 2.5 mins; format: ADME, organism-based, Caudate nucleus; settings: in vivo; summary of the method: as §2
# Cynomolgus monkey [23] = experiment: Uptake in anesthetized cynomolgus monkey caudate after 27.5 mins; format: ADME, organism-based, Caudate nucleus; settings: in vivo; summary of the method: as §2
# Cynomolgus monkey [24] = experiment: Uptake in anesthetized cynomolgus monkey putamen after 1.5 mins; format: ADME, organism-based; settings: in vivo, 0.025 h
# Summary of the method: (§4)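 Baseline microPET (Concorde P4) scan in anesthetized cynomolgus monkeys after injection of the carbon-11 labeled tracer, with no chase drug. Regional brain time-activity curves were followed over the scan. Tracer radiochemical purity and specific activity were determined by analytical HPLC at the time of injection.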
# Cynomolgus monkey [25] = experiment: Uptake in anesthetized cynomolgus monkey putamen after 2.5 mins; format: ADME, organism-based; settings: in vivo; summary of the method: as §4
# Cynomolgus monkey [26] = experiment: Uptake in anesthetized cynomolgus monkey putamen after 6.5 mins; format: ADME, organism-based; settings: in vivo; summary of the method: as §4
# Cynomolgus monkey [27] = experiment: Uptake in anesthetized cynomolgus monkey putamen after 9.5 mins; format: ADME, organism-based; settings: in vivo; summary of the method: as §4
# Cynomolgus monkey [28] = experiment: Ratio of uptake in caudate to cerebellum of anesthetized cynomolgus monkey after 65 mins; format: ADME, organism-based; settings: in vivo; summary of the method: as §3
# Cynomolgus monkey [29] = experiment: Ratio of uptake in pons to cerebellum of anesthetized cynomolgus monkey after 65 mins; format: ADME, organism-based; settings: in vivo; summary of the method: as §3
# Cynomolgus monkey [30] = experiment: Ratio of uptake in medulla to cerebellum of anesthetized cynomolgus monkey after 65 mins; format: ADME, organism-based; settings: in vivo; summary of the method: as §3
# Cynomolgus monkey [31] = experiment: Ratio of uptake in frontal to cerebellum of anesthetized cynomolgus monkey after 65 mins; format: ADME, organism-based; settings: in vivo; summary of the method: as §3
# Cynomolgus monkey [32] = experiment: Ratio of uptake in midbrain to cerebellum of anesthetized cynomolgus monkey after 85 mins; format: ADME, organism-based; settings: in vivo; summary of the method: as §3
# Cynomolgus monkey [33] = experiment: Ratio of uptake in pons to cerebellum of anesthetized cynomolgus monkey after 85 mins; format: ADME, organism-based; settings: in vivo; summary of the method: as §3
# Cynomolgus monkey [34] = experiment: Ratio of uptake in frontal to cerebellum of anesthetized cynomolgus monkey after 85 mins; format: ADME, organism-based; settings: in vivo; summary of the method: as §3
# Cynomolgus monkey [35] = experiment: Uptake in anesthetized cynomolgus monkey midbrain after 27.5 mins; format: ADME, organism-based; settings: in vivo; summary of the method: as §1
# Cynomolgus monkey [36] = experiment: Uptake in anesthetized cynomolgus monkey midbrain after 45.0 mins; format: ADME, organism-based; settings: in vivo, 0.75 h; summary of the method: as §1
# Cynomolgus monkey [37] = experiment: Uptake in anesthetized cynomolgus monkey midbrain after 55.0 mins; format: ADME, organism-based; settings: in vivo; summary of the method: as §1
# Cynomolgus monkey [38] = experiment: Uptake in anesthetized cynomolgus monkey midbrain after 105.0 mins; format: ADME, organism-based; settings: in vivo, 1.75 h; summary of the method: as §1
# Cynomolgus monkey [39] = experiment: Uptake in anesthetized cynomolgus monkey midbrain after 115.0 mins; format: ADME, organism-based; settings: in vivo; summary of the method: as §1
# Cynomolgus monkey [40] = experiment: Uptake in anesthetized cynomolgus monkey pons after 0.5 mins; format: ADME, organism-based; settings: in vivo; summary of the method: as §1
# Cynomolgus monkey [41] = experiment: Uptake in anesthetized cynomolgus monkey pons after 3.5 mins; format: ADME, organism-based; settings: in vivo; summary of the method: as §4
# Cynomolgus monkey [42] = experiment: Uptake in anesthetized cynomolgus monkey pons after 9.5 mins; format: ADME, organism-based; settings: in vivo
# Summary of the method: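 Carbon-11 labelled tracer injected into anesthetized cynomolgus monkeys under baseline conditions. Regional brain radioactivity was followed by microPET (Concorde microPET P4) and expressed as time-activity curves for the brain regions. Two baseline studies were run per tracer. Tracer radiochemical purity and specific activity were determined by analytical HPLC at the time of injection.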
# Cynomolgus monkey [43] = experiment: Uptake in anesthetized cynomolgus monkey pons after 45.0 mins; format: ADME, organism-based; settings: in vivo, 0.75 h; summary of the method: as §4
# Cynomolgus monkey [44] = experiment: Uptake in anesthetized cynomolgus monkey pons after 55.0 mins; format: ADME, organism-based; settings: in vivo; summary of the method: as §4
# Cynomolgus monkey [45] = experiment: Uptake in anesthetized cynomolgus monkey pons after 75.0 mins; format: ADME, organism-based; settings: in vivo, 1.25 h; summary of the method: as §4
# Cynomolgus monkey [46] = experiment: Uptake in anesthetized cynomolgus monkey medulla after 0.5 mins; format: ADME, organism-based, Medulla of organ; settings: in vivo; summary of the method: as §1
# Cynomolgus monkey [47] = experiment: Uptake in anesthetized cynomolgus monkey medulla after 1.5 mins; format: ADME, organism-based, Medulla of organ; settings: in vivo, 0.025 h; summary of the method: as §1
# Cynomolgus monkey [48] = experiment: Uptake in anesthetized cynomolgus monkey putamen after 12.5 mins; format: ADME, organism-based; settings: in vivo; summary of the method: as §4
# Cynomolgus monkey [49] = experiment: Uptake in anesthetized cynomolgus monkey putamen after 15.5 mins; format: ADME, organism-based; settings: in vivo; summary of the method: as §4
# Cynomolgus monkey [50] = experiment: Uptake in anesthetized cynomolgus monkey putamen after 35.0 mins; format: ADME, organism-based; settings: in vivo; summary of the method: as §4
# Cynomolgus monkey [51] = experiment: Uptake in anesthetized cynomolgus monkey putamen after 45.0 mins; format: ADME, organism-based; settings: in vivo, 0.75 h; summary of the method: as §4
# Cynomolgus monkey [52] = experiment: Uptake in anesthetized cynomolgus monkey putamen after 65.0 mins; format: ADME, organism-based; settings: in vivo; summary of the method: as §4
# Cynomolgus monkey [53] = experiment: Uptake in anesthetized cynomolgus monkey thalamus after 45.0 mins; format: ADME, organism-based; settings: in vivo, 0.75 h; summary of the method: as §4
# Cynomolgus monkey [54] = experiment: Uptake in anesthetized cynomolgus monkey thalamus after 85.0 mins; format: ADME, organism-based; settings: in vivo; summary of the method: as §4
# Cynomolgus monkey [55] = experiment: Uptake in anesthetized cynomolgus monkey thalamus after 105.0 mins; format: ADME, organism-based; settings: in vivo, 1.75 h; summary of the method: as §4
smiles,measurement,setting,value
[11CH3]OC(=O)[C@@H]1C2CCC(C[C@@H]1c1cccc(/C=C/I)c1)N2 (stereo not given in full),Drug uptake,Cynomolgus monkey [1],2.62
same,Drug uptake,Cynomolgus monkey [2],5.28
same,Drug uptake,Cynomolgus monkey [3],7.04
same,Drug uptake,Cynomolgus monkey [4],7.21
same,Drug uptake,Cynomolgus monkey [5],7.26
same,Drug uptake,Cynomolgus monkey [6],2.19
same,Drug uptake,Cynomolgus monkey [7],5.73
same,Drug uptake,Cynomolgus monkey [8],5.11
same,Drug uptake,Cynomolgus monkey [9],3.73
same,Drug uptake,Cynomolgus monkey [10],5.01
same,Drug uptake,Cynomolgus monkey [11],4.4
same,Drug uptake,Cynomolgus monkey [12],0.01
same,Drug uptake,Cynomolgus monkey [13],3.33
same,Drug uptake,Cynomolgus monkey [14],4.09
same,Drug uptake,Cynomolgus monkey [15],4.13
same,Ratio,Cynomolgus monkey [16],1.6
same,Ratio,Cynomolgus monkey [17],1.6
same,Ratio,Cynomolgus monkey [18],1.7
same,Ratio,Cynomolgus monkey [19],2.1
same,Ratio,Cynomolgus monkey [20],1.2
same,Ratio,Cynomolgus monkey [21],1.1
same,Drug uptake,Cynomolgus monkey [22],0.89
same,Drug uptake,Cynomolgus monkey [23],5.41
same,Drug uptake,Cynomolgus monkey [24],0.35
same,Drug uptake,Cynomolgus monkey [25],1.14
same,Drug uptake,Cynomolgus monkey [26],4.68
same,Drug uptake,Cynomolgus monkey [27],5.39
same,Ratio,Cynomolgus monkey [28],1.3
same,Ratio,Cynomolgus monkey [29],1.4
same,Ratio,Cynomolgus monkey [30],1.6
same,Ratio,Cynomolgus monkey [31],1
same,Ratio,Cynomolgus monkey [32],2
same,Ratio,Cynomolgus monkey [33],1.6
same,Ratio,Cynomolgus monkey [34],1.1
same,Drug uptake,Cynomolgus monkey [35],7.14
same,Drug uptake,Cynomolgus monkey [36],7.66
same,Drug uptake,Cynomolgus monkey [37],7.57
same,Drug uptake,Cynomolgus monkey [38],7.34
same,Drug uptake,Cynomolgus monkey [39],7.23
same,Drug uptake,Cynomolgus monkey [40],0.01
same,Drug uptake,Cynomolgus monkey [41],1.79
same,Drug uptake,Cynomolgus monkey [42],4.69
same,Drug uptake,Cynomolgus monkey [43],6.02
same,Drug uptake,Cynomolgus monkey [44],6.13
same,Drug uptake,Cynomolgus monkey [45],5.92
same,Drug uptake,Cynomolgus monkey [46],0.02
same,Drug uptake,Cynomolgus monkey [47],0.39
same,Drug uptake,Cynomolgus monkey [48],5.9
same,Drug uptake,Cynomolgus monkey [49],6.17
same,Drug uptake,Cynomolgus monkey [50],7.2
same,Drug uptake,Cynomolgus monkey [51],7.16
same,Drug uptake,Cynomolgus monkey [52],7.06
same,Drug uptake,Cynomolgus monkey [53],7.14
same,Drug uptake,Cynomolgus monkey [54],6.65
same,Drug uptake,Cynomolgus monkey [55],6.3
